What was measured:
[1] = test system: COLO 205; assay: Growth inhibition of human COLO205 cells assessed as cell growth at 10^-5 M after 48 hrs by sulforhodamine B assay relative to control; assay type: functional; details: COLO 205, 48 h, read-out: Activity
Method in brief: (§1)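 NCI-60 single-dose screen at 10^-5 M. Cells grown in RPMI 1640 with 5% FBS and 2 mM L-glutamine, plated at 5,000–40,000 cells/well according to doubling time, and preincubated 24 h at 37°C, 5% CO2. Compound dissolved in DMSO and added. Exposure 48 h. Adherent cells fixed with cold TCA (10% final), suspension cells with 16% final TCA. Read-out is 0.4% SRB staining, dye solubilised in 10 mM Tris, absorbance at 515 nm. Percent growth is calculated against the time-zero plate and untreated control.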

[2] = target: T1, Leukotriene A-4 hydrolase (Homo sapiens, UniProt P09960); assay: Inhibition of human leukotriene A-4 hydrolase
T1 sequence (P09960 whole entry): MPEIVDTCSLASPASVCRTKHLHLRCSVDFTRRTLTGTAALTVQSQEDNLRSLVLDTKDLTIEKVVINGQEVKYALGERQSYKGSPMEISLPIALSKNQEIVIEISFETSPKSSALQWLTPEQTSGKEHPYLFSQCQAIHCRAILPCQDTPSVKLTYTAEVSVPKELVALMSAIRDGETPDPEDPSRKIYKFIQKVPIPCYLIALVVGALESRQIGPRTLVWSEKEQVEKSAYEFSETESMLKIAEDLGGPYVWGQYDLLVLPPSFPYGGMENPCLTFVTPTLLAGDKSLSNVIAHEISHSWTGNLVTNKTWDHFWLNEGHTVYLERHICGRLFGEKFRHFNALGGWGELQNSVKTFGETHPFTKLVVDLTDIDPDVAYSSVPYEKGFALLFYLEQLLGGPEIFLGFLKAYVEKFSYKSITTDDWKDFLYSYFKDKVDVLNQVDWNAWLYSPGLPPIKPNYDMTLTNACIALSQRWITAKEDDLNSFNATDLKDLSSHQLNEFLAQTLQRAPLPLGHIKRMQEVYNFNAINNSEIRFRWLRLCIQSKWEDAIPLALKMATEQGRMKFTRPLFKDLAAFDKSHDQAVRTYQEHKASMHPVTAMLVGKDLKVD

[3] = test system: MDA-MB-435; assay: Growth inhibition of human MDA-MB-435 cells assessed as cell growth at 10^-5 M after 48 hrs by sulforhodamine B assay relative to control; assay type: functional; details: MDA-MB-435, 48 h, read-out: Activity; method in brief: as §1
[4] = test system: TK-10; assay: Growth inhibition of human TK10 cells assessed as cell growth at 10^-5 M after 48 hrs by sulforhodamine B assay relative to control; assay type: functional; details: TK-10, 48 h, read-out: Activity
Method in brief: (§2)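 NCI-60 single-dose screen, 10^-5 M final. Cells grown in RPMI 1640 with 5% FBS and 2 mM L-glutamine, seeded at 5,000–40,000 cells/well by doubling time. Preincubated 24 h at 37°C, 5% CO2. Compound in DMSO, diluted in medium with gentamicin, then 48 h exposure. Fixed with cold TCA, SRB stained, A515 read. Percent growth vs untreated control, time-zero plate corrected.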

[5] = target: Proto-oncogene tyrosine-protein kinase Src (Homo sapiens, UniProt P12931); assay: Inhibition of human SRC
Sequence of Proto-oncogene tyrosine-protein kinase Src (P12931 2-536 limits assumed): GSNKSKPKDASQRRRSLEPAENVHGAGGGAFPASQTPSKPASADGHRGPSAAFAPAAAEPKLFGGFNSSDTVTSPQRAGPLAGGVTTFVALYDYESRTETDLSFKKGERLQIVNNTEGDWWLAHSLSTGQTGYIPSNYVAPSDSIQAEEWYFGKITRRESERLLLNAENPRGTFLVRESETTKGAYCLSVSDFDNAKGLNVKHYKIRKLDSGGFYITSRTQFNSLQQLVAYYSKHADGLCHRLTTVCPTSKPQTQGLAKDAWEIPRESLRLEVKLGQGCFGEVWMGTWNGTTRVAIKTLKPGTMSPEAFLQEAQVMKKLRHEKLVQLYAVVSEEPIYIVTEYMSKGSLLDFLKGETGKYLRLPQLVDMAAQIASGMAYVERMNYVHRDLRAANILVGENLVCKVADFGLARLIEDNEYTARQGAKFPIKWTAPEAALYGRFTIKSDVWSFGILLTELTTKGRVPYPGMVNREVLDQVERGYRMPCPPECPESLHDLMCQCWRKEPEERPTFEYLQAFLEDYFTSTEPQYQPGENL

[6] = test system: SK-MEL-28; assay: Growth inhibition of human SK-MEL-28 cells assessed as cell growth at 10^-5 M after 48 hrs by sulforhodamine B assay relative to control; assay type: functional; details: SK-MEL-28, 48 h, read-out: Activity; method in brief: as §1
[7] = test system: HOP-92; assay: Growth inhibition of human HOP92 cells assessed as cell growth at 10^-5 M after 48 hrs by sulforhodamine B assay relative to control; assay type: functional; details: HOP-92, 48 h, read-out: Activity; method in brief: as §1
[8] = test system: SNB-19; assay: Growth inhibition of human SNB19 cells assessed as cell growth at 10^-5 M after 48 hrs by sulforhodamine B assay relative to control; assay type: functional; details: SNB-19, 48 h, read-out: Activity; method in brief: as §1
[9] = Growth inhibition of human Hs 578T cells assessed as cell growth at 10^-5 M after 48 hrs by sulforhodamine B assay relative to control; assay type: functional; details: read-out: Activity; method in brief: as §1
[10] = test system: RXF 393; assay: Growth inhibition of human RXF393 cells assessed as cell growth at 10^-5 M after 48 hrs by sulforhodamine B assay relative to control; assay type: functional; details: RXF 393, 48 h, read-out: Activity; method in brief: as §1
[11] = test system: UACC-62; assay: Growth inhibition of human UACC62 cells assessed as cell growth at 10^-5 M after 48 hrs by sulforhodamine B assay relative to control; assay type: functional; details: UACC-62, 48 h, read-out: Activity; method in brief: as §2
[12] = test system: LOX IMVI; assay: Growth inhibition of human LOXIMVI cells assessed as cell growth at 10^-5 M after 48 hrs by sulforhodamine B assay relative to control; assay type: functional; details: read-out: Activity; method in brief: as §1
[13] = test system: CAKI-1; assay: Growth inhibition of human CAKI-1 cells assessed as cell growth at 10^-5 M after 48 hrs by sulforhodamine B assay relative to control; assay type: functional; details: CAKI-1, 48 h, read-out: Activity; method in brief: as §1
[14] = test system: SW-620; assay: Growth inhibition of human SW620 cells assessed as cell growth at 10^-5 M after 48 hrs by sulforhodamine B assay relative to control; assay type: functional; details: SW-620, 48 h, read-out: Activity; method in brief: as §2
[15] = test system: HCT-116; assay: Growth inhibition of human HCT116 cells assessed as cell growth at 10^-5 M after 48 hrs by sulforhodamine B assay relative to control; assay type: functional; details: HCT-116, 48 h, read-out: Activity; method in brief: as §1
[16] = test system: MDA-MB-468; assay: Growth inhibition of human MDA-MB-468 cells assessed as cell growth at 10^-5 M after 48 hrs by sulforhodamine B assay relative to control; assay type: functional; details: MDA-MB-468, 48 h, read-out: Activity; method in brief: as §1
[17] = test system: U-251; assay: Growth inhibition of human U251 cells assessed as cell growth at 10^-5 M after 48 hrs by sulforhodamine B assay relative to control; assay type: functional; details: U-251, 48 h, read-out: Activity; method in brief: as §2
[18] = test system: PC-3; assay: Growth inhibition of human PC3 cells assessed as cell growth at 10^-5 M after 48 hrs by sulforhodamine B assay relative to control; assay type: functional; details: PC-3, 48 h, read-out: Activity; method in brief: as §1
[19] = test system: MDA-MB-231; assay: Growth inhibition of human MDA-MB-231 cells assessed as cell growth at 10^-5 M after 48 hrs by sulforhodamine B assay relative to control; assay type: functional; details: MDA-MB-231, 48 h, read-out: Activity; method in brief: as §1
[20] = test system: NCI-H460; assay: Growth inhibition of human NCI-H460 cells assessed as cell growth at 10^-5 M after 48 hrs by sulforhodamine B assay relative to control; assay type: functional; details: NCI-H460, 48 h, read-out: Activity; method in brief: as §1
[21] = test system: DU-145; assay: Growth inhibition of human DU145 cells assessed as cell growth at 10^-5 M after 48 hrs by sulforhodamine B assay relative to control; assay type: functional; details: DU-145, 48 h, read-out: Activity; method in brief: as §1
[22] = test system: UO-31; assay: Growth inhibition of human UO31 cells assessed as cell growth at 10^-5 M after 48 hrs by sulforhodamine B assay relative to control; assay type: functional; details: UO-31, 48 h, read-out: Activity; method in brief: as §2
[23] = test system: KM12; assay: Growth inhibition of human KM12 cells assessed as cell growth at 10^-5 M after 48 hrs by sulforhodamine B assay relative to control; assay type: functional; details: KM12, 48 h, read-out: Activity; method in brief: as §1

| SMILES | growth at 10 µM [1] [%] | Ki [2] [µM] | growth at 10 µM [3] [%] | growth at 10 µM [4] [%] | Ki [5] [µM] | growth at 10 µM [6] [%] | growth at 10 µM [7] [%] | growth at 10 µM [8] [%] | growth at 10 µM [9] [%] | growth at 10 µM [10] [%] | growth at 10 µM [11] [%] | growth at 10 µM [12] [%] | growth at 10 µM [13] [%] | growth at 10 µM [14] [%] | growth at 10 µM [15] [%] | growth at 10 µM [16] [%] | growth at 10 µM [17] [%] | growth at 10 µM [18] [%] | growth at 10 µM [19] [%] | growth at 10 µM [20] [%] | further results |
| --- | --- | --- | --- | --- | --- | --- | --- | --- | --- | --- | --- | --- | --- | --- | --- | --- | --- | --- | --- | --- | --- |
| Cc1ccc(-c2csc(=N)n2CC(=O)N2CCN(c3ccccc3)CC2)cc1 | 109 | 4.29 | 92.2 | 140 | 13.5 | 100 | 69.2 | 96.6 | 88.2 | 97.3 | 85.9 | 96.8 | 70.4 | 105 | 103 | 97.6 | 95.3 | 82.1 | 78.8 | 105 | growth at 10 µM [21]: 104%; growth at 10 µM [22]: 78.8%; growth at 10 µM [23]: 104% |
| N=c1scc(-c2ccc(Cl)cc2)n1CC(=O)N1CCN(c2ccccc2)CC1 | 105 | 0.093 | 92.2 | 87.2 | 1.9 | 98.6 | 76.1 | 100 | 106 | 98.8 | 98.1 | 103 | 93.3 | 104 | 101 | 89.8 | 89.6 | 81.8 | 114 | 101 | growth at 10 µM [21]: 114%; growth at 10 µM [22]: 91%; growth at 10 µM [23]: 108% |
| N=c1scc(-c2ccccc2)n1CC(=O)N1CCN(c2ccccc2)CC1 | 102 | 0.643 | 96.5 | 127 | 14.1 | 98.8 | 59 | 98.6 | 96.5 | 107 | 93.5 | 90.7 | 87.5 | 101 | 107 | 107 | 91.2 | 72.3 | 95 | 96.4 | growth at 10 µM [21]: 111%; growth at 10 µM [22]: 58%; growth at 10 µM [23]: 104% |
| CC(=O)N1CCN(C(=O)Cn2c(-c3ccc(C)cc3)csc2=N)CC1 | 106 | 1.64 | 80.6 | 121 | 15.3 | 98.9 | 60.9 | 100 | 105 | 94.8 | 74.2 | 85.5 | 81.5 | 97.6 | 85.9 | 94.3 | 85 | 65.2 | 75.3 | 103 | growth at 10 µM [21]: 110%; growth at 10 µM [22]: 83.1%; growth at 10 µM [23]: 99.4% |
| CC(=O)N1CCN(C(=O)Cn2c(-c3ccc(Cl)cc3)csc2=N)CC1 | 97 | 0.607 | 85.3 | 82.1 | 14.8 | 90.8 | 82 | 84.2 | 104 | 100 | 81.9 | 93.8 | 82.8 | 106 | 93 | 82.9 | 85.9 | 81.6 | 111 | 101 | growth at 10 µM [21]: 99%; growth at 10 µM [22]: 89.1%; growth at 10 µM [23]: 95.2% |

Reference: ChEMBL document CHEMBL2434944, “Novel acetamidothiazole derivatives: synthesis and in vitro anticancer evaluation” (Eur J Med Chem, 2013)
